Data taken from ChEMBL document CHEMBL4270554, “Discovery of the cancer cell selective dual acting anti-cancer agent (Z)-2-(1H-indol-3-yl)-3-(isoquinolin-5-yl)acrylonitrile (A131)” (Eur J Med Chem, 2018).

Experiments:
HeLa [1] = experiment: Potency index, ratio of autophagy induction of test compound to chloroquine in human HeLa cells; type: functional
[2] = Intrinsic clearance in pooled female rat liver microsomes assessed per mg protein at 3 uM preincubated for 5 mins followed by NADPH addition measured after 45 mins by LC-MS/MS method; type: ADME, microsome; conditions: read-out: CLH
Summary of the method: (§1)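 Pooled female or male rat liver microsomes (0.3 mg protein/mL) with substrate at final 3 μM in 0.1 M phosphate pH 7.4. Pre-incubated 5 min at 37 °C, then started with NADPH (final 1 mM). Sampled at 0–45 min in triplicate, quenched with cold acetonitrile plus internal standard. Parent measured by LC-MS/MS. Midazolam as positive control; no-NADPH negative control.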

BJ [3] = experiment: Cell cycle arrest in human BJ cells assessed as accumulation at sub-G1 phase at 5 uM after 48 hrs; type: cell-based
Summary of the method: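 Isogenic normal and fully transformed BJ fibroblasts (hTert, small t, shRNAs to p53 and pRb, H-RasV12-ER) exposed to 5 μM for 48 h. Percentage of cells in sub-G1 phase determined as a cell death measure.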

[4] = Antiproliferative activity against human IMR90 cells after 72 hrs by MTT assay; type: cell-based; conditions: IMR-90 cells
Summary of the method: (§2)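 Cells cultured at 37 °C, 5% CO₂ in medium with 10% FBS and penicillin/streptomycin, used within 12-20 passages. Seeded at 2.5×10^3 cells/well for 24 h, then compound added from DMSO stocks at 200-fold final concentration (final DMSO 0.5% v/v). After 72 h, 0.5 mg/mL MTT for 3 h, formazan dissolved in DMSO, A570 read. IC50 from sigmoidal fit; three independent determinations.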

[5] = Antiproliferative activity against human ARPE19 cells after 72 hrs by MTT assay; type: cell-based; conditions: ARPE-19 cells; summary of the method: as §2
[6] = Antiproliferative activity against human hTERT-RPE1 cells after 72 hrs by MTT assay; type: cell-based, TERT-RPE1; summary of the method: as §2
[7] = Antiproliferative activity against human Ist1 cells after 72 hrs by MTT assay; type: functional; summary of the method: as §2
HGC-27 = experiment: Antiproliferative activity against human HGC27 cells after 72 hrs by MTT assay; type: functional; conditions: HGC-27, 72 h; summary of the method: as §2
[8] = Antiproliferative activity against human SNU620 cells after 72 hrs by MTT assay; type: functional; conditions: SNU620, 72 h; summary of the method: as §2
SNU1 = experiment: Antiproliferative activity against human SNU1 cells after 72 hrs by MTT assay; type: functional; conditions: SNU1, 72 h; summary of the method: as §2
[9] = Antiproliferative activity against human SNU216 cells after 72 hrs by MTT assay; type: functional; conditions: SNU-216, 72 h; summary of the method: as §2
SCH = experiment: Antiproliferative activity against human SCH cells after 72 hrs by MTT assay; type: functional; summary of the method: as §2
MKN-45 = experiment: Antiproliferative activity against human MKN45 cells after 72 hrs by MTT assay; type: functional; conditions: MKN-45, 72 h; summary of the method: as §2
AGS = experiment: Antiproliferative activity against human AGS cells after 72 hrs by MTT assay; type: functional; summary of the method: as §2
HCT-15 = experiment: Antiproliferative activity against human HCT15 cells after 72 hrs by MTT assay; type: functional; conditions: HCT-15, 72 h; summary of the method: as §2
HCT-116 = experiment: Antiproliferative activity against human HCT116 cells after 72 hrs by MTT assay; type: functional; conditions: HCT-116, 72 h; summary of the method: as §2
Huh-7 = experiment: Antiproliferative activity against human HuH7 cells after 72 hrs by MTT assay; type: functional; conditions: Huh-7, 72 h; summary of the method: as §2
SNU-449 = experiment: Antiproliferative activity against human SNU449 cells after 72 hrs by MTT assay; type: functional; conditions: SNU-449, 72 h; summary of the method: as §2
HeLa [10] = experiment: Antiproliferative activity against human HeLa cells after 72 hrs by MTT assay; type: functional; summary of the method: as §2
[11] = Selectivity index, ratio of IC50 for human BJ cells to IC50 for human BJ cells transformed with hTert, small t, shRNAs against p53 and pRb and H-RasV12-ER; type: functional
Summary of the method: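 Normal BJ fibroblasts and transformed BJ fibroblasts were grown at 37 °C in 5% CO₂ with 10% FBS, seeded at 2.5×10^3 cells/well for 24 h, then treated for 72 h at 0.5% v/v final DMSO. MTT at 0.5 mg/mL was added for 3 h, formazan was dissolved in DMSO and absorbance read at 570 nm. IC50 came from sigmoidal fits of three independent determinations. The index is normal-cell IC50 over transformed-cell IC50.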

[12] = Antiproliferative activity against human AC10 cells at 50 uM after 72 hrs by MTT assay; type: cell-based
BJ [13] = experiment: Induction of apoptosis in human BJ cells assessed as activation of caspase-3/7 up to 5 uM after 48 hrs by caspase-Glo 3/7 luminescent assay; type: cell-based
Summary of the method: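 Normal and transformed BJ cells treated 48 h across a concentration series. Caspase-3/7 activity by Caspase-Glo 3/7 luminescence, normalized to viable cell number from MTT. Mean ± S.D., n=3; two-tailed unpaired t tests.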

SNU-16 = experiment: Antiproliferative activity against human SNU16 cells after 72 hrs by MTT assay; type: functional; conditions: SNU-16, 72 h; summary of the method: as §2
Salmonella typhimurium = experiment: Genotoxicity in Salmonella typhimurium TA100 after 48 hrs in presence of S9 mix by Ames test; type: toxicity, organism-based; conditions: salmonella enterica subsp. enterica serovar typhimurium
[14] = Half life in pooled female rat liver microsomes at 3 uM preincubated for 5 mins followed by NADPH addition measured after 45 mins by LC-MS/MS method; type: ADME, microsome
Summary of the method: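 Pooled female or male rat liver microsomes (0.3 mg protein/mL) with 3 μM substrate in 0.1 M phosphate buffer pH 7.4, pre-incubated 5 min at 37 °C, started with 1 mM NADPH. Samples at 0-45 min quenched in cold acetonitrile with internal standard, analysed by LC-MS/MS. Triplicates; midazolam positive control, no-NADPH negative control.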

[15] = Intrinsic clearance in pooled male rat liver microsomes assessed per mg protein at 3 uM preincubated for 5 mins followed by NADPH addition measured after 45 mins by LC-MS/MS method; type: ADME, microsome; conditions: read-out: CLH; summary of the method: as §1
HeLa [16] = experiment: Inhibition of colony formation in human HeLa cells at 0.6 uM after 7 days by plate colony counting method relative to control; type: functional; conditions: 168 h
Summary of the method: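 Anchorage-independent growth: HeLa cells (1×10^4 per well) in 0.4% soft agar layered over 1% agar. Compound added at final 0.15, 0.3, 0.6, 1.25, 2.5 and 5 μM. HeLa colonies counted.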

HeLa [17] = experiment: Induction of autophagy in human HeLa cells assessed as increase in LC3-2 to LC3-1 ratio at 1.25 uM after 6 hrs by immunoblot analysis relative to control; type: functional
Summary of the method: (§3)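 HeLa cells exposed 6 h to test agent (0.625–10 μM series) or chloroquine (1.25–100 μM series) vs DMSO; lysed in 1% Triton buffer (25 mM Tris pH 8.0, 150 mM NaCl, DTT, protease/phosphatase inhibitors), 14% SDS-PAGE, immunoblot with anti-LC3, anti-pH3(Ser10), β-actin loading. LC3-II/LC3-I band intensity ratio expressed relative to DMSO control.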

HeLa [18] = experiment: Induction of autophagy in human HeLa cells assessed as increase in LC3-2 to LC3-1 ratio at 10 uM after 6 hrs by immunoblot analysis relative to control; type: functional; summary of the method: as §3

What does the source list for `N#C/C(=C\c1cccc2cnccc12)c1c[nH]c2ccccc12`?
Ratio (HeLa [1]): 4 - 10; microsomal CLint at 3 µM [2]: 59 µL/min/mg; Activity (BJ [3]): Non-Toxic; GI50 at 72 h [4]: 5800 nM; GI50 at 72 h [5]: > 10000 nM; GI50 at 72 h [6]: 5200 nM; GI50 [7]: 2200 nM; GI50 (HGC-27): 1200 nM; GI50 [8]: 1000 nM; GI50 (SNU1): 900 nM; GI50 [9]: 1900 nM; GI50 (SCH): 1700 nM; GI50 (MKN-45): 1000 nM; GI50 (AGS): 1100 nM; GI50 (HCT-15): 500 nM; GI50 (HCT-116): 1800 nM; GI50 (Huh-7): 1200 nM; GI50 (SNU-449): 2300 nM; GI50 (HeLa [10]): 1400 nM; Ratio IC50 [11]: 8.5; Activity [12]: 77.6%; Activity (BJ [13]): Non-Toxic; GI50 (SNU-16): 1000 nM; Activity (Salmonella typhimurium): Non-Toxic; half-life at 3 µM [14]: 40.2 min; microsomal CLint at 3 µM [15]: 299 µL/min/mg; inhibition at 0.6 µM (HeLa [16]): 50%; fold change (FC) (HeLa [17]): 2.3; fold change (FC) (HeLa [18]): 4.3
